High-throughput results deposited in PubChem BioAssay by The Scripps Research Institute Molecular Screening Center.
Rows were chosen to be rich in hits. Some 1.6% of all compounds tested hit in one or more screens of this group.
core dimer inh: inhibitors of HCV core protein dimerization, primary screen, biochemical, TR-FRET, high-throughput. TR-FRET GST/Flag-core106 dimerization, 1536-well. inhibition, % at 5 µM. 300,000 tested, 0.33% active. AID 1899, 2009;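 active = inhibition above the mean of all tested compounds plus 3 SD, set per screening campaign, cut at about 45% in these data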
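Assay system: GST-tagged and Flag-tagged HCV core protein residues 1-106 / Times: compound-protein-antibody incubation 4 h at 22.5 °C / Signal: time-resolved FRET, ex 340 nm, em 617 and 671 nm / Evaluation: % inhibition based on acceptor/donor emission ratio / Benchmarks: wells lacking GST-core106 and wells with excess unlabelled core106 / Repeats: singlicate, one well per compound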
IMP-1 inh-1: IMP-1 metallo-beta-lactamase inhibitors, primary screen, biochemical, epi-absorbance readout, Pseudomonas aeruginosa enzyme. metallo-beta-lactamase IMP-1 (Pseudomonas aeruginosa). AID 1556, 2009. inhibition, % at 5.6 µM. purified IMP-1, nitrocefin hydrolysis, epi-absorbance fluorescence. 290,000 tested, 0.45% active;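 active = inhibition above the mean plus 3 SD of all compounds in the same screening run, cut at about 4.5% in these data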;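 also: 0% = IMP-1 with DMSO and 100% = DMSO wells lacking enzyme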
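System – purified recombinant IMP-1 beta-lactamase · Input – IMP-1 dispensed at 0.2 nM · Timing – 15 min preincubation plus 25 min reaction at 25 °C · Signal – Epi-absorbance fluorescence, 480 nm excitation, 530 nm emission · Measure – percent IMP-1 inhibition derived from blank-referenced optical density · Controls – Enzyme-plus-DMSO low control, enzyme-free DMSO high control · Replication – singlicate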
VIM-2 inhibitor: VIM-2 metallo-beta-lactamase inhibitors, primary screen, biochemical, epi-absorbance readout, Pseudomonas aeruginosa enzyme; purified VIM-2, nitrocefin hydrolysis, epi-absorbance fluorescence; inhibition, % at 5.6 µM; 290,000 tested, 0.89% active; AID 1527, 2009;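 active = inhibition above the mean of all tested compounds plus 3 SD, cutoff set per screening run, cut at about 7.5% in these data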;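 also: red hydrolysis product quenches plate fluorescence so inhibitors raise well fluorescence; 0% = enzyme with DMSO and 100% = DMSO without enzyme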
DNA FID counter: compounds displacing fluorescent DNA intercalator, primary screen, artefact control for HCV NS3 helicase inhibitor project, biochemical, FID fluorescence. DNA fluorescent intercalator displacement. inhibition, % at 7.9 µM. 290,000 tested, 0.17% active. AID 1845, 2009; in the data active = inhibition above about 37%;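 also: 0% = vehicle and 100% = reference compound; higher means more ethidium bromide displaced from hairpin DNA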
IMP-1 inh-2: IMP-1 metallo-beta-lactamase inhibitors, confirmation, selectivity assay for selective VIM-2 inhibitor project, biochemical, epi-absorbance readout, triplicate. AID 1856, 2009. purified IMP-1, nitrocefin hydrolysis, epi-absorbance fluorescence. 1,300 tested, under 10 active. inhibition, % at 5.6 µM. shares compounds with VIM-2 inhibitor; call rule not given here;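 also: 0% = enzyme with vehicle and 100% = vehicle without enzyme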
VIM-2 FRET inh: VIM-2 inhibitors in FRET format, confirmation, artefact control for selective VIM-2 inhibitor project, biochemical, epi-absorbance artifact exclusion; purified VIM-2, CCF2 FRET substrate hydrolysis; AID 1857, 2009; shares compounds with VIM-2 inhibitor; 1,300 tested, 23% active; inhibition, % at 5.6 µM;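 active = inhibition above the mean of all tested compounds plus 3 SD, cut at about 19% in these data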;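 also: 0% = VIM-2 plus DMSO and 100% = no enzyme wells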
TEM-1 counter: TEM-1 serine beta-lactamase inhibitors, counter-screen for VIM-2 inhibitor project, biochemical, epi-absorbance, HTS | shares compounds with VIM-2 inhibitor | Purified TEM-1, nitrocefin hydrolysis, epi-absorbance fluorescence | inhibition, % at 5.6 µM | 1,300 tested, 3% active | AID 1866, 2009;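 active = inhibition above that campaign's mean inhibition plus 3 SD, cut at about 0.46% in these data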;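 also: 0% = TEM-1 with DMSO and 100% = TEM-1 with 100 µM potassium clavulanate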
Target sequence (P62593 whole entry, looked up): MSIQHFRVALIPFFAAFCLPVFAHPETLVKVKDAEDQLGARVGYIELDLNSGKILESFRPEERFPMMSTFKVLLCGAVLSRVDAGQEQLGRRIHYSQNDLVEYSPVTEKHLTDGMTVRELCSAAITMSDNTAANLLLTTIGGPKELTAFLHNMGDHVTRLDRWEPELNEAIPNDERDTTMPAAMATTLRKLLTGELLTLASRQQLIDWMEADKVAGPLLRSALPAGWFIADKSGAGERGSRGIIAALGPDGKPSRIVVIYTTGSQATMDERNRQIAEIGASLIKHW
VIM-2 inh conf: VIM-2 metallo-beta-lactamase inhibitors, confirmation, biochemical, epi-absorbance, hits shared with IMP-1 screen. 1,300 tested, 96% active. shares compounds with VIM-2 inhibitor. inhibition, % at 5.6 µM. AID 2187, 2009. purified VIM-2, nitrocefin hydrolysis;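 active = inhibition of the VIM-2 beta-lactamase enzyme above about 11% from the earlier first-round screen, limit read from the data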;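 also: 0% = VIM-2 with DMSO and 100% = buffer wells without enzyme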
The depositor's hits bear a star; · = not tested or not shown.

SMILES | core dimer inh | IMP-1 inh-1 | VIM-2 inhibitor | DNA FID counter | IMP-1 inh-2 | VIM-2 FRET inh | TEM-1 counter | VIM-2 inh conf
CCc1ccc(N(CC(=O)NCc2ccc3c(c2)OCO3)C(=O)c2csnn2)cc1 | 8 | -2 | -2 | -35 | · | · | · | ·
O=C(c1nnc(Cc2ccc(Cl)cc2)o1)N1CCOCC1 | -12 | -3 | -4 | -7 | · | · | · | ·
Cc1cc(=S)c2ccccc2[nH]1 | 8 | -2 | 60* | -12 | -3 | 2 | -6 | 57*
CCSc1cc(C)nc2ncnn12 | 5 | -5 | -6 | -2 | · | · | · | ·
O=C(COc1ccc2c3c(c(=O)oc2c1)CCCC3)NCCCn1ccnc1 | -2 | -1 | 30* | 2 | -1 | -5 | 1.4* | 41*
O=C1OC(c2ccccc2)=C/C1=C/N1CCCCC1 | -11 | -2 | -4 | -5 | · | · | · | ·
CCCCOC(=O)c1cc(-c2ccc(/C=N/n3cnnc3)o2)ccc1Cl | 3 | -2 | 22* | -13 | 0 | -5 | -6 | 54*
Cc1ccc(/C=C2\SC(=S)N(CC3CCCO3)C2=O)o1 (configuration not stated) | -4 | 1 | -3 | -12 | · | · | · | ·
CCN(CC)C(=O)c1cc2c(=O)n3cccc(C)c3nc2s1 | 5 | -2 | 16* | -12 | -4 | -10 | -3 | 20*
O=C(Nc1ccccc1Cl)N1CCN(c2ccc3nnc(-c4ccccc4)n3n2)CC1 | 9 | 1 | 16* | -12 | 0 | 8 | -1 | 24*
COc1ccc(-c2cnc3n2CCCCC3)cc1 | -6 | -3 | -3 | -5 | · | · | · | ·
Cc1ccc(Cn2ncc3c(NN)ncnc32)cc1 | · | -2 | 41* | -17 | -4 | -10 | -5 | 58*
COc1cc(C2NC(=O)NC(C)=C2C(=O)Nc2cccc(C)c2C)cc(OC)c1OC (configuration not stated) | -2 | -3 | -3 | -4 | · | · | · | ·
COCc1c(Br)c(C)nc2sc3c(=O)[nH]nnc3c12 | 1 | 0 | 5 | -2 | · | · | · | ·
COc1cc(Br)c(C(=O)c2nccc3cc(OC)c(OC)cc23)cc1OC | 21 | -5 | -2 | 4 | · | · | · | ·
Cc1c(OCC(=O)N[C@@H](CSCc2ccccc2)C(=O)O)ccc2c3c(c(=O)oc12)CCC3 | · | -2 | 13* | -3 | -3 | 2 | -9 | 19*
CCc1cc(=O)oc2cc(OC(C)C(=O)NCCCn3ccnc3)ccc12 (configuration not stated) | 1 | -1 | 0 | 6 | · | · | · | ·
CC(C)CSc1nc2ccccc2n1CC(N)=O | 2 | -3 | -3 | -3 | · | · | · | ·
Cc1cc(OCC(=O)NC2CCN(Cc3ccccc3)CC2)c2c(C)c(C)c(=O)oc2c1 | -11 | -4 | 34* | 2 | -2 | 0 | -3 | 48*
O=c1c2ccccc2cnn1Cc1n[nH]c(=S)n1C1CC2CCC1C2 (configuration not stated) | -1 | -4 | 15* | -22 | -3 | 38* | -6 | 21*
O=C(NCCC1=CCCCC1)C1CCC(CNc2nc(=S)[nH]c3ccccc23)CC1 (configuration not stated) | 10 | -3 | -8 | 8 | · | · | · | ·
Cc1ccc(-c2nn3cnnc3c3ccccc23)cc1C | 0 | -1 | 24* | -22 | 0 | 6 | 1.6* | 39*
CCN(CC)CCSc1nnc2c3cc(C)ccc3n(Cc3ccccc3)c2n1 | 2 | -2 | 23* | 9 | -3 | 4 | -7 | 43*
COc1cnc(-c2ccccn2)nc1Oc1ccc(Cl)cc1 | 4 | -4 | 6 | -15 | · | · | · | ·
COCCN(CCOC)c1cc(C)c(C#N)c2nc3ccccc3n12 | 4 | -5 | -2 | -7 | · | · | · | ·
SMILES | core dimer inh | IMP-1 inh-1 | VIM-2 inhibitor | DNA FID counter | IMP-1 inh-2 | VIM-2 FRET inh | TEM-1 counter | VIM-2 inh conf
Cn1c(C(=O)N2CCCC(C(=O)NCCCc3ccccc3)C2)cc2sccc21 (configuration not stated) | 2 | -4 | -1 | -35 | · | · | · | ·
COc1ccc(Cc2nc3ccc(C(=O)NCc4ncc(C)[nH]4)cc3o2)cc1OC | 0 | -2 | 38* | 4 | -3 | -12 | -6 | 50*
Cc1ccc2nc3c(c(Nc4ccc5c(c4)OCCO5)c2c1)CCC3 | 1 | -3 | 16* | 1 | -4 | -2 | -7 | 30*
Cc1nc(S/C(=C\c2ccc(-c3ccc(C(=O)O)c(Cl)c3)o2)C(=O)O)n[nH]1 | · | -5 | 16* | -15 | -6 | 17* | -7 | 17*
O=C1C(=O)N(O)C2CCCCC2N1O (configuration not stated) | 1 | -3 | 13* | 3 | -4 | 47* | -7 | 24*
CC(Oc1cc2oc(=O)c3c(c2cc1Cl)CCC3)C(=O)NC1CC(C)(C)NC(C)(C)C1 (configuration not stated) | -2 | -5 | 25* | 20 | -2 | -4 | -2 | 35*
Cc1ccc(NC(=O)c2c3c(nc4ccccc24)CCC3)cc1 | 18 | -1 | -2 | -9 | · | · | · | ·
CC(=O)Nc1ccc2c(CSc3nnc(N)s3)cc(=O)oc2c1 | 3 | 2 | 21* | -5 | -4 | 10 | -7 | 5
COCc1cc(CN2CCN(C)CC2)c(O)c2ncccc12 | -1 | -3 | 0 | -5 | · | · | · | ·
Cc1ccccc1NC(=O)C1CC(=O)n2ncnc2N1 (configuration not stated) | 3 | -4 | -3 | -2 | · | · | · | ·
Cn1c(C(=O)NCCCN2CCOCC2)cc2c(=O)n(C)c3ccccc3c21 | 1 | -3 | 18* | 5 | -3 | -2 | -4 | 28*
Cc1cc(-c2ccc(/C=N/n3cnnc3)o2)ccc1Cl | 0 | -2 | 14* | -16 | -2 | -9 | -2 | 37*
c1ccc(-c2noc(-c3ccco3)n2)nc1 | 4 | 0 | -5 | 0 | · | · | · | ·
CCCCc1n[nH]c(=S)n1Cc1ccc(Cl)cc1 | 2 | -3 | 15* | -18 | -3 | 25* | -6 | 18*
COc1cc2oc3ccccc3c(=O)c2cc1OC | -2 | -2 | 14* | -22 | -3 | 0 | -4 | 18*
